Experimental data taken from ChEMBL document CHEMBL1154352, “Toll-like receptor 7 selective synthetic oligoribonucleotide agonists: synthesis and structure-activity relationship studies” (J Med Chem, 2009).

Key:
[1] = target: T1, Toll-like receptor 7 (Homo sapiens) (UniProt Q9NYK1); experiment: Activation of human TLR7 expressed in HEK293XL assessed as fold induction of NF-kappaB activity at 50 ug/ml after 18 hrs by reporter gene assay relative to control
T1 sequence (whole entry): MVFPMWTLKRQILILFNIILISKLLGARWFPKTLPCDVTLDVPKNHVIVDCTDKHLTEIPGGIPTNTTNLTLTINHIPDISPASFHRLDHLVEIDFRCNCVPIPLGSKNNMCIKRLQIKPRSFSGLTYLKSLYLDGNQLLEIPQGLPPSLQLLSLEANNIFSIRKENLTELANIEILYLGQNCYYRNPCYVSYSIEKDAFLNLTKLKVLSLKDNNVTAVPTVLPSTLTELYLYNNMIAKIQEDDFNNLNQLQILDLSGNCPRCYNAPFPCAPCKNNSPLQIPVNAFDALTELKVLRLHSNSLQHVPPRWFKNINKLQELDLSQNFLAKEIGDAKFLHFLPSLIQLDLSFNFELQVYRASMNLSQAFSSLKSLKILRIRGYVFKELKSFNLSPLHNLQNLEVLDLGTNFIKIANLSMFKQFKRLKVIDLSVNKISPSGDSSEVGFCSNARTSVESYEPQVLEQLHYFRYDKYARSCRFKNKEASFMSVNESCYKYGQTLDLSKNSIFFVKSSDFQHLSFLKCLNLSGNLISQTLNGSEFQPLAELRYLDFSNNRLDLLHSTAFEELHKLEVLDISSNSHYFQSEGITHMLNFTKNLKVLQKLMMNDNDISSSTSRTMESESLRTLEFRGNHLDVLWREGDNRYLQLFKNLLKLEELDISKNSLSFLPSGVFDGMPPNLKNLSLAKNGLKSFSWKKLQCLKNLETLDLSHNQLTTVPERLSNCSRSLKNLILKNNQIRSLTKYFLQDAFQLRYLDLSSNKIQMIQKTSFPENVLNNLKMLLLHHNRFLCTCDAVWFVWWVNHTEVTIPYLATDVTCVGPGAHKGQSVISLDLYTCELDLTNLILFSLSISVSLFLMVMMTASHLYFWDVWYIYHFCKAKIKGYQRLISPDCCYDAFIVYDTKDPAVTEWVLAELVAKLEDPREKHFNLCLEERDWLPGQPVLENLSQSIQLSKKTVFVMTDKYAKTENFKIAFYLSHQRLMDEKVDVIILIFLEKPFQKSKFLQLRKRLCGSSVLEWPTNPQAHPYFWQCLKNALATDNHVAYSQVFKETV
In short: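 HEK293 cells stably expressing human TLR7 or TLR8, transiently transfected with SEAP reporter plasmid; medium replaced, SIMRA compounds added, 18 h incubation. Supernatant SEAP measured by QuantiBlue; expressed as fold increase in NF-κB activity over PBS control. Tabulated data at 50 μg/mL, representative of three independent experiments.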

Homo sapiens = organism: Homo sapiens; experiment: Ratio of human TLR7 activity to human TLR8 activity
In short: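 TLR7/TLR8 ratio computed from fold NF-κB (SEAP reporter) activation in HEK293 cells stably expressing human TLR7 versus TLR8, compounds at 50 μg/mL, 18 h exposure; representative of three independent experiments.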

| fold change (FC) [1] | Ratio (Homo sapiens) | Compound |
| --- | --- | --- |
| 18.4 | 46 | Nc1ccn([C@@H]2O[C@H](COP(=O)(S)O[C@H]3[C@@H](O)[C@H](n4cnc5c(N)ncnc54)O[C@@H]3COP(=O)(S)O[C@H]3[C@@H](O)[C@H](n4cnc5c(N)ncnc54)O[C@@H]3CO)[C@@H](OP(=O)(S)OC[C@H]3O[C@@H](n4ccc(=O)[nH]c4=O)[C@H](O)[C@@H]3OP(=O)(S)OC[C@H]3O[C@@H](n4ccc5c(=O)[nH]c(N)nc54)[C@H](O)[C@@H]3OP(=O)(S)OC[C@H]3O[C@@H](n4cnc5c(N)ncnc54)[C@H](O)[C@@H]3OP(=O)(S)OC[C@H]3O[C@@H](n4ccc(N)nc4=O)[C@H](O)[C@@H]3OP(=O)(S)OC[C@H]3O[C@@H](n4ccc5c(=O)[nH]c(N)nc54)[C@H](O)[C@@H]3OP(=O)(S)OC[C@H]3O[C@@H](n4ccc(N)nc4=O)[C@H](O)[C@@H]3OP(=O)(S)OC[C@H]3O[C@@H](n4ccc(=O)[nH]c4=O)[C@H](O)[C@@H]3OP(=O)(S)OC[C@H]3O[C@@H](n4ccc5c(=O)[nH]c(N)nc54)[C@H](O)[C@@H]3OP(=O)(S)OCC(O)COP(=O)(S)O[C@H]3[C@@H](O)[C@H](n4ccc5c(=O)[nH]c(N)nc54)O[C@@H]3COP(=O)(S)O[C@H]3[C@@H](O)[C@H](n4ccc(=O)[nH]c4=O)O[C@@H]3COP(=O)(S)O[C@H]3[C@@H](O)[C@H](n4ccc(N)nc4=O)O[C@@H]3COP(=O)(S)O[C@H]3[C@@H](O)[C@H](n4ccc5c(=O)[nH]c(N)nc54)O[C@@H]3COP(=O)(S)O[C@H]3[C@@H](O)[C@H](n4ccc(N)nc4=O)O[C@@H]3COP(=O)(S)O[C@H]3[C@@H](O)[C@H](n4cnc5c(N)ncnc54)O[C@@H]3COP(=O)(S)O[C@H]3[C@@H](O)[C@H](n4ccc5c(=O)[nH]c(N)nc54)O[C@@H]3COP(=O)(S)O[C@H]3[C@@H](O)[C@H](n4ccc(=O)[nH]c4=O)O[C@@H]3COP(=O)(S)O[C@H]3[C@@H](O)[C@H](n4ccc(N)nc4=O)O[C@@H]3COP(=O)(S)O[C@H]3[C@@H](O)[C@H](n4cnc5c(N)ncnc54)O[C@@H]3COP(=O)(S)O[C@H]3[C@@H](O)[C@H](n4cnc5c(N)ncnc54)O[C@@H]3CO)[C@H]2O)c(=O)n1 (stereo partly drawn) |
| 6.1 | 8.7 | Nc1ccn([C@@H]2O[C@H](COP(=O)(S)O[C@H]3[C@@H](O)[C@H](n4ccc(N)nc4=O)O[C@@H]3COP(=O)(S)O[C@H]3[C@@H](O)[C@H](n4cnc5c(N)ncnc54)O[C@@H]3COP(=O)(S)O[C@H]3[C@@H](O)[C@H](n4ccc5c(=O)[nH]c(N)nc54)O[C@@H]3COP(=O)(S)O[C@H]3[C@@H](O)[C@H](n4ccc(=O)[nH]c4=O)O[C@@H]3COP(=O)(S)O[C@H]3[C@@H](O)[C@H](n4ccc(=O)[nH]c4=O)O[C@@H]3COP(=O)(S)O[C@H]3[C@@H](O)[C@H](n4ccc(N)nc4=O)O[C@@H]3COP(=O)(S)O[C@H]3[C@@H](O)[C@H](n4cnc5c(N)ncnc54)O[C@@H]3CO)[C@@H](OP(=O)(S)OC[C@H]3O[C@@H](n4ccc(=O)[nH]c4=O)[C@H](O)[C@@H]3OP(=O)(S)OC[C@H]3O[C@@H](n4ccc5c(=O)[nH]c(N)nc54)[C@H](O)[C@@H]3OP(=O)(S)OC[C@H]3O[C@@H](n4ccc(=O)[nH]c4=O)[C@H](O)[C@@H]3OP(=O)(S)OCC(O)COP(=O)(S)O[C@H]3[C@@H](O)[C@H](n4ccc(=O)[nH]c4=O)O[C@@H]3COP(=O)(S)O[C@H]3[C@@H](O)[C@H](n4ccc5c(=O)[nH]c(N)nc54)O[C@@H]3COP(=O)(S)O[C@H]3[C@@H](O)[C@H](n4ccc(=O)[nH]c4=O)O[C@@H]3COP(=O)(S)O[C@H]3[C@@H](O)[C@H](n4ccc(N)nc4=O)O[C@@H]3COP(=O)(S)O[C@H]3[C@@H](O)[C@H](n4ccc(N)nc4=O)O[C@@H]3COP(=O)(S)O[C@H]3[C@@H](O)[C@H](n4cnc5c(N)ncnc54)O[C@@H]3COP(=O)(S)O[C@H]3[C@@H](O)[C@H](n4ccc5c(=O)[nH]c(N)nc54)O[C@@H]3COP(=O)(S)O[C@H]3[C@@H](O)[C@H](n4ccc(=O)[nH]c4=O)O[C@@H]3COP(=O)(S)O[C@H]3[C@@H](O)[C@H](n4ccc(=O)[nH]c4=O)O[C@@H]3COP(=O)(S)O[C@H]3[C@@H](O)[C@H](n4ccc(N)nc4=O)O[C@@H]3COP(=O)(S)O[C@H]3[C@@H](O)[C@H](n4cnc5c(N)ncnc54)O[C@@H]3CO)[C@H]2O)c(=O)n1 (stereo partly drawn) |
| 28.9 | 19.3 | Nc1ccn([C@@H]2O[C@H](CO)[C@@H](OP(=O)(S)OC[C@H]3O[C@@H](n4ccc(=O)[nH]c4=O)[C@H](O)[C@@H]3OP(=O)(S)OC[C@H]3O[C@@H](n4ccc(=O)[nH]c4=O)[C@H](O)[C@@H]3OP(=O)(S)OC[C@H]3O[C@@H](n4ccc5c(=O)[nH]c(N)nc54)[C@H](O)[C@@H]3OP(=O)(S)OC[C@H]3O[C@@H](n4ccc(=O)[nH]c4=O)[C@H](O)[C@@H]3OP(=O)(S)OC[C@H]3O[C@@H](n4ccc5c(=O)[nH]c(N)nc54)[C@H](O)[C@@H]3OP(=O)(S)OC[C@H]3O[C@@H](n4cnc5c(N)ncnc54)[C@H](O)[C@@H]3OP(=O)(S)OC[C@H]3O[C@@H](n4ccc5c(=O)[nH]c(N)nc54)[C@H](O)[C@@H]3OP(=O)(S)OC[C@H]3O[C@@H](n4ccc(N)nc4=O)[C@H](O)[C@@H]3OP(=O)(S)OC[C@H]3O[C@@H](n4ccc(=O)[nH]c4=O)[C@H](O)[C@@H]3OP(=O)(S)OC[C@H]3O[C@@H](n4ccc(=O)[nH]c4=O)[C@H](O)[C@@H]3OP(=O)(S)OCC(O)COP(=O)(S)O[C@H]3[C@@H](O)[C@H](n4ccc(=O)[nH]c4=O)O[C@@H]3COP(=O)(S)O[C@H]3[C@@H](O)[C@H](n4ccc(=O)[nH]c4=O)O[C@@H]3COP(=O)(S)O[C@H]3[C@@H](O)[C@H](n4ccc(N)nc4=O)O[C@@H]3COP(=O)(S)O[C@H]3[C@@H](O)[C@H](n4ccc5c(=O)[nH]c(N)nc54)O[C@@H]3COP(=O)(S)O[C@H]3[C@@H](O)[C@H](n4cnc5c(N)ncnc54)O[C@@H]3COP(=O)(S)O[C@H]3[C@@H](O)[C@H](n4ccc5c(=O)[nH]c(N)nc54)O[C@@H]3COP(=O)(S)O[C@H]3[C@@H](O)[C@H](n4ccc(=O)[nH]c4=O)O[C@@H]3COP(=O)(S)O[C@H]3[C@@H](O)[C@H](n4ccc5c(=O)[nH]c(N)nc54)O[C@@H]3COP(=O)(S)O[C@H]3[C@@H](O)[C@H](n4ccc(=O)[nH]c4=O)O[C@@H]3COP(=O)(S)O[C@H]3[C@@H](O)[C@H](n4ccc(=O)[nH]c4=O)O[C@@H]3COP(=O)(S)O[C@H]3[C@@H](O)[C@H](n4ccc(N)nc4=O)O[C@@H]3CO)[C@H]2O)c(=O)n1 (stereo partly drawn) |
| 18.4 | 4 | Nc1ccn([C@@H]2O[C@H](COP(=O)(S)O[C@H]3[C@@H](O)[C@H](n4cnc5c(N)ncnc54)O[C@@H]3COP(=O)(S)O[C@H]3[C@@H](O)[C@H](n4ccc5c(=O)[nH]c(N)nc54)O[C@@H]3COP(=O)(S)O[C@H]3[C@@H](O)[C@H](n4ccc(=O)[nH]c4=O)O[C@@H]3CO)[C@@H](OP(=O)(S)OC[C@H]3O[C@@H](n4ccc5c(=O)[nH]c(N)nc54)[C@H](O)[C@@H]3OP(=O)(S)OC[C@H]3O[C@@H](n4cnc5c(N)ncnc54)[C@H](O)[C@@H]3OC[C@H]3O[C@@H](n4ccc(=O)[nH]c4=O)[C@H](O)[C@@H]3OP(=O)(S)ON[C@H]3O[C@@H](n4ccc5c(=O)[nH]c(N)nc54)[C@H](O)[C@@H]3OP(=O)(S)OC[C@H]3O[C@@H](n4cnc5c(N)ncnc54)[C@H](O)[C@@H]3OP(=O)(S)OC[C@H]3O[C@@H](n4ccc(=O)[nH]c4=O)[C@H](O)[C@@H]3OP(=O)(S)OC[C@H]3O[C@@H](n4ccc(=O)[nH]c4=O)[C@H](O)[C@@H]3OP(=O)(S)OCC(O)COP(=O)(S)O[C@H]3[C@@H](O)[C@H](n4ccc(=O)[nH]c4=O)O[C@@H]3COP(=O)(S)O[C@H]3[C@@H](O)[C@H](n4ccc(=O)[nH]c4=O)O[C@@H]3COP(=O)(S)O[C@H]3[C@@H](O)[C@H](n4cnc5c(N)ncnc54)O[C@@H]3COP(=O)(S)O[C@H]3[C@@H](O)[C@H](n4ccc5c(=O)[nH]c(N)nc54)O[C@@H]3NOP(=O)(S)O[C@H]3[C@@H](O)[C@H](n4ccc(=O)[nH]c4=O)O[C@@H]3CO[C@H]3[C@@H](O)[C@H](n4cnc5c(N)ncnc54)O[C@@H]3COP(=O)(S)O[C@H]3[C@@H](O)[C@H](n4ccc5c(=O)[nH]c(N)nc54)O[C@@H]3COP(=O)(S)O[C@H]3[C@@H](O)[C@H](n4ccc(N)nc4=O)O[C@@H]3COP(=O)(S)O[C@H]3[C@@H](O)[C@H](n4cnc5c(N)ncnc54)O[C@@H]3COP(=O)(S)O[C@H]3[C@@H](O)[C@H](n4ccc5c(=O)[nH]c(N)nc54)O[C@@H]3COP(=O)(S)O[C@H]3[C@@H](O)[C@H](n4ccc(=O)[nH]c4=O)O[C@@H]3CO)[C@H]2O)c(=O)n1 (stereo partly drawn) |
